Screening results from PubChem BioAssay.
Hits are enriched below; roughly 4% of the tested compounds scored in any of these assays.
TAAR1 antag = human TAAR1 antagonism; inhibition, % at 3 µM; CHO RD-HGA16 TAAR1, Fluo-8 calcium fluorescence, antagonist; AID 624466; Q96RJ0; actives 1.5% (n = 360,000);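 active = inhibition above a per-plate cutoff, the mean inhibition of test compounds on that plate plus 3 SD, cut at about 49% in these data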
Target sequence (Q96RJ0 whole entry, looked up): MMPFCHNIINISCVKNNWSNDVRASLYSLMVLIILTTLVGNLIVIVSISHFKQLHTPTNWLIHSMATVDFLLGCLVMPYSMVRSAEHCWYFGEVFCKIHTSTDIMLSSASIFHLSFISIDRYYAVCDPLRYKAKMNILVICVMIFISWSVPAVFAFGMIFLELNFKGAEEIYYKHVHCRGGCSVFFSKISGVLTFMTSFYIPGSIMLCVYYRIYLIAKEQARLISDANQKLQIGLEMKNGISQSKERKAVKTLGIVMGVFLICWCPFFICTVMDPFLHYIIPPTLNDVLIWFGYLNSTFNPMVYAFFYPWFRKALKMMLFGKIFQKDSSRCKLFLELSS
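Test system – hTAAR1-expressing CHO RD-HGA16 cells, Gα16-coupled · Reagent – β-PEA at EC80 concentration, post-compound challenge · Compound dosing – 3 µM, single point · Timing – 140 s kinetic read after compound, 140 s after agonist · Detection – Fluo-8 intracellular calcium dye fluorescence, real-time kinetic reads · Control set – DMSO and EC80 PEA controls · Repeats – n of 1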
OX1R antag-1 = antagonists of human orexin 1 receptor (OX1R); O43613; OX1R-expressing cells, FRET antagonist read-out; inhibition, % at 6.6 µM; actives 1.8% (n = 330,000); AID 485270; in the data active = inhibition mostly above about 38%, no sharp cut-off; inactive = mostly below about 40%
Target sequence (O43613 whole entry, looked up): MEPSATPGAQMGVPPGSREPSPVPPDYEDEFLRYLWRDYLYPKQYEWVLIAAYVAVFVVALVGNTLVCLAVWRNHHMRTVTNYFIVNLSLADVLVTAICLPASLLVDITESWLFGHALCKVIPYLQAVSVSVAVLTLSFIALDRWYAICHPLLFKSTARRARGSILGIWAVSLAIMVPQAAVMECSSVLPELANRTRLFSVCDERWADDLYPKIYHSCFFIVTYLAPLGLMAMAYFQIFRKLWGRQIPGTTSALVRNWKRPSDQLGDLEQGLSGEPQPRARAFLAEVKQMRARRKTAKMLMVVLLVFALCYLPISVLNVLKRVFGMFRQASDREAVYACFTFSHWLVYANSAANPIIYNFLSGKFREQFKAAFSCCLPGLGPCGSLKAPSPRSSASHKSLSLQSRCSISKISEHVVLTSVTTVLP
TAAR1 agonist = human TAAR1 agonism; CHO RD-HGA16 TAAR1, Fluo-8 calcium fluorescence; vehicle wells 0%, saturating PEA agonist 100%; Q96RJ0; activation, % at 3 µM; actives 0.99% (n = 360,000);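 active = activation above the mean activation of all test compounds in the run plus 3 SD, cut at about 38% in these data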
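System: CHO RD-HGA16 cells carrying human TAAR1 plus Gα16; Incubation: 17-24 h seeding, 75 min 37 °C dye, 30 min RT; Measured by: Fluo-8 fluorescence, 5 s baseline then 140 s kinetic read; Control set: DMSO and PEA EC100; Replication: single well for each compound.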
OX1R antag-2 = antagonists of human orexin 1 receptor; O43613; CHO/OX1R cells, Fluo-8 calcium fluorescence, orexin A; inhibition, % at 5 µM; actives 0.43% (n = 330,000);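 active = inhibition above its plate's threshold, mean inhibition of all tested compounds on the plate plus 3 SD, cut at about 37% in these data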
CHO parental Ca = signal in parental CHO cells, OX1R antagonist counter-screen; parental CHO-K1, ATP-induced calcium, Fluo-8 fluorescence; inhibition, % at 5.6 µM; actives 0.63% (n = 330,000); AID 463079;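 active = inhibition above that plate's mean sample inhibition plus 3 SD, cut at about 26% in these data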
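Assay system: parental CHO cells; Read-out basis: percent inhibition of ATP-evoked calcium rise, normalized to controls; Benchmarks: ATP and no-ATP DMSO wells; Compound dosing: single nominal dose of 5.6 µM per compound; Signal: Fluo-8 calcium dye fluorescence; Also added: ATP as calcium-mobilizing challenge; Repeats: singlicate.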
Large screens that a line does not name were inactive.

CCOC(=O)C(C(=O)OCC)C(C)(C)/C(C)=N\Nc1ccc([N+](=O)[O-])cc1[N+](=O)[O-]	none
COCc1cc(C)nc2sc(C(=O)Nc3cccc(OC)c3)c(N)c12	OX1R antag-1 39
COc1ccc(-c2cc(C(=O)NCc3cn(C)nc3C)c3ccccc3n2)cc1OC	none
CCn1c(=S)sc2c(=O)n(CC(=O)Nc3cccc(OC)c3)c(C)nc21	none
O=C(Nc1ccccc1)C1=C[C@H](c2coc3ccccc3c2=O)C[C@H](OCc2ccc(CO)cc2)O1	none
COc1cc(C(=O)ON=C2C=C(C)C(=O)C(C)=C2)cc(OC)c1OC	OX1R antag-1 75.3
COC(=O)N1C[C@H](O)[C@H](O)C[C@@H]1c1ccccc1Br	none (no result: OX1R antag-1, OX1R antag-2, CHO parental Ca)
Cc1cccc(NS(=O)(=O)c2ccc(C(=O)NCC(c3ccccc3)N(C)C)cc2)c1C (stereo not given)	TAAR1 agonist 43 (no result: OX1R antag-1, OX1R antag-2, CHO parental Ca)
Cn1c(=O)c2c(c3ccccc31)OC(C)(C)C=C2	none (no result: OX1R antag-1, OX1R antag-2, CHO parental Ca)
Cc1c(C2Nc3ccccc3C2C)[nH]c2ccccc12 (stereo not given)	none (no result: OX1R antag-1, OX1R antag-2, CHO parental Ca)
Cc1cccc(-c2noc(CN(C(=O)c3ccc(Br)o3)C(C)C)n2)c1	none
CC(C)(C)c1ccc(OCC(=O)Nc2ccncc2)c(Br)c1	CHO parental Ca 47
Cc1cccc(NC(=O)c2ccc(N(C)C3CCCCC3)c([N+](=O)[O-])c2)n1	TAAR1 antag 63
Cc1sc2ncnc(NCC(O)c3ccc([N+](=O)[O-])cc3)c2c1C (stereo not given)	CHO parental Ca 35.3
COc1ccc(CNC(=O)C/C(C)=N/NC(=O)c2cnccn2)cc1	none
Cc1ccc(C(=O)Nc2nnc(-c3ccco3)o2)cc1	none
O=C(CCCN1C(=O)/C(=C/c2cccs2)SC1=S)Nc1ccccc1O	OX1R antag-1 60.9
Cc1[nH]c2ccccc2c1C(=O)COC(=O)c1ccccc1O	TAAR1 antag 65
S=C(NCc1ccc(Cl)cc1)Nc1ccncc1	CHO parental Ca 52
O=[N+]([O-])c1ccc(-c2nnc(CNC3CCCC3)o2)cc1	OX1R antag-1 63
COc1ccc(/C=C/C(=O)c2ccc(OC)cc2OC)c(OC)c1	OX1R antag-1 51
CCN(CC)c1ccc2cc(C=O)c(=O)oc2c1	OX1R antag-1 116, TAAR1 agonist 73, CHO parental Ca 50
CCn1c(SCc2ccc(C(=O)Nc3cc(C)cc(C)c3)cc2)nnc1-c1ccncc1	TAAR1 antag 59
CCOC(=O)C(Cc1ccc(O)cc1)NC(=O)CCc1c[nH]c2ccccc12 (stereo not given)	TAAR1 agonist 40
O=C1CSC(=S)N1/N=C/c1cc(Br)c(O)c(Br)c1	OX1R antag-2 90, CHO parental Ca 75 (no result: TAAR1 antag, TAAR1 agonist)
N#Cc1ccc(NC(=O)CNc2cc(S(=O)(=O)N3CCOCC3)ccc2NCC2CCCO2)cc1 (stereo not given)	CHO parental Ca 39
CC1(C)Cc2c(sc(NC(=O)COc3cccc4ccccc34)c2C#N)C(C)(C)N1	CHO parental Ca 82
COC(=O)c1ccc2nc(-c3ccc(Cl)cc3)c(Cc3ccccc3)n2c1	none (no result: OX1R antag-1, OX1R antag-2, CHO parental Ca)
CCCNC1=C(N(C(C)=O)c2cccc(F)c2)C(=O)c2ccccc2C1=O	OX1R antag-1 68
O=C(c1nc2ccc(Cl)cn2c1CN1CCC(CO)CC1)N1CCc2ccccc2C1	none
CC(=O)C1=C(C)N(Cc2ccc(Cl)cc2)C(=S)NC1c1cccc(Br)c1 (stereo not given)	none (no result: OX1R antag-1, OX1R antag-2, CHO parental Ca)
CCOCCC(=O)Nc1ccc2c(c1)c(=O)n(C)n2Cc1cccc(C(F)(F)F)c1	none (no result: OX1R antag-1, OX1R antag-2, CHO parental Ca)
COC(=O)c1cccc(NC(=O)NC(=O)c2ccccc2Cl)c1	none
CSc1ccc(Cn2c(C)c(C(=O)NCc3ccc4c(c3)OCCO4)sc2=O)cc1	none (no result: OX1R antag-1, OX1R antag-2, CHO parental Ca)
O=C(OCC(=O)N1CCC(c2ccccc2)=N1)c1ccc(Cl)s1	OX1R antag-1 33.7
CN1CCN(S(=O)(=O)c2ccc(NC(=O)c3ccc([N+](=O)[O-])cc3)cc2)CC1	OX1R antag-1 44
COc1ccc(Cc2nnc(NC(=O)CSc3ccccc3)s2)cc1OC	TAAR1 agonist 50.2
COc1ccc(S(=O)(=O)NCc2cccnc2)cc1C(=O)Nc1ccccc1	none
N=c1n(Cc2ccccc2)c2ccccc2n1CC(O)COc1ccccc1 (stereo not given)	none
Cc1ccccc1OCC(=O)N1N=C(C(F)(F)F)CC1(O)C(C)(C)C (stereo not given)	CHO parental Ca 33.0
Cc1ccc([C@@H]2CC=C(C(=O)O)[C@H](c3ccc(Br)cc3)N2S(=O)(=O)c2ccccc2C)cc1	OX1R antag-1 39.0
COc1ccc(C(=O)C=Cc2ccc3c(c2)OCO3)cc1OC	none (no result: OX1R antag-1, OX1R antag-2, CHO parental Ca)
COc1ccc(C(C)(C)C)cc1NC(=O)c1ccccc1-n1cnnn1	none
O=C(COC(=O)c1ccc(S(=O)(=O)N2CCCC2)cc1)NCc1ccco1	none
COc1ccc(NC(=O)c2ccc(COc3ccccc3OC)o2)cc1OC	none
COc1ccccc1C(=O)NC(=Nc1nc2ccccc2o1)NC(=O)c1ccccc1OC	OX1R antag-1 36, OX1R antag-2 82, CHO parental Ca 48
Nc1ccccc1O	OX1R antag-1 32.4 (no result: TAAR1 antag, TAAR1 agonist)
O=C(Nc1c2c(nc3ccccc13)CCCC2)c1cccc([N+](=O)[O-])c1	none
Cc1cccc(-c2noc(CCCC(=O)NC3CCCC3)n2)c1	none
CCc1cccc(NC(=O)CCCn2nc(CC)n3c(cc4occc43)c2=O)c1	OX1R antag-1 42
CCOC(=O)CCCCCC(=O)Nc1ccc2c(c1)C(=O)N([C@@H](C)CO)C[C@H](C)[C@H](CN(C)C(=O)c1ccccc1)OCCCC[C@H](C)O2	none (no result: OX1R antag-1, OX1R antag-2, CHO parental Ca)
NC(=O)C1CCN(c2nc(-c3ccc(F)cc3)cs2)CC1	OX1R antag-1 57.2
O=[N+]([O-])c1ccc(-n2nnnc2-c2ccccc2)cc1	OX1R antag-1 54.1
COc1ccc(C(=O)CSc2nnc(CN3CCCCC3)n2-c2ccc(Cl)cc2)cc1OC	TAAR1 agonist 43.7
CC(=O)c1c(COC(=O)c2ccco2)nc2ccccc2[n+]1[O-]	none
CC(=O)Nc1ccc(NC(=O)COC(=O)c2ccc([N+](=O)[O-])o2)cc1	OX1R antag-1 37
O=C(NCCc1ccccn1)C(F)(F)C(F)(F)C(F)(F)C(F)(F)C(F)(F)C(F)(F)C(F)(F)C(F)F	TAAR1 agonist 41
O=S(=O)(c1cccs1)N1CCc2ccccc21	none
CSc1ccc(Oc2cccc3c2S(=O)(=O)N(C2CC2)C[C@@H](COCc2ccccc2)O3)cc1C	none (no result: OX1R antag-1, OX1R antag-2, CHO parental Ca)
O=C(NCc1nnc(SCC(=O)N2CCCC2)o1)c1cccc(C(F)(F)F)c1	none
O=C(/C=C/c1ccco1)N(Cc1ccccc1F)C1CCS(=O)(=O)C1 (stereo not given)	none
CCCN(C(=O)c1cn(CCC)c2ccccc12)c1ccc(Oc2cccnc2)cc1	none (no result: OX1R antag-1, OX1R antag-2, CHO parental Ca)
